# In ChEMBL document CHEMBL1137710, “Synthesis and in vitro antitumor activity of new quinoxaline derivatives” (2009):
# Key:
# Format in all cases: functional
# [1] = system: SNB-19; test: Growth inhibition of human SNB19 cells after 48 hrs by sulforhodamine B assay; conditions: SNB-19, 48 h
# How it was run: (§1)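 Run in the NCI 60-human-tumour-cell-line panel, tested over a 5-log dose range. Dose–response curves gave three values per cell line, each as a log10 molar concentration: GI50 (50% inhibition of net cell growth), TGI (total inhibition of net growth) and LC50 (50% net cell death). The mean graph midpoint is the arithmetic mean over all lines, with insensitive lines entered at the highest concentration tested.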
# [2] = Growth inhibition of human […] cells after 48 hrs by sulforhodamine B assay
# How it was run: (§2)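 NCI 60-human-tumor-cell-line panel, with compounds tested over a 5-log dose range. Values are taken from dose-response curves as log10 molar concentrations: GI50 is 50% net growth inhibition, TGI is total growth inhibition, and LC50 is 50% net cell death.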
# [3] = system: SK-MEL-28; test: Growth inhibition of human SK-MEL-28 cells after 48 hrs by sulforhodamine B assay; conditions: SK-MEL-28, 48 h; how it was run: as §2
# [4] = system: A549; test: Growth inhibition of human A549 cells after 48 hrs by sulforhodamine B assay; conditions: A549, 48 h; how it was run: as §2
# [5] = system: M14; test: Growth inhibition of human M14 cells after 48 hrs by sulforhodamine B assay; conditions: M14, 48 h; how it was run: as §2
# [6] = system: OVCAR-8; test: Growth inhibition of human OVCAR8 cells after 48 hrs by sulforhodamine B assay; conditions: OVCAR-8, 48 h; how it was run: as §2
# [7] = system: SF-268; test: Anticancer activity against human SF268 cells assessed as cell growth at 100 uM after 48 hrs by sulforhodamine B assay; conditions: SF-268, 48 h, read-out: Activity
# [8] = system: IGROV-1; test: Growth inhibition of human IGROV1 cells after 48 hrs by sulforhodamine B assay; conditions: IGROV-1, 48 h; how it was run: as §2
# [9] = system: HCT-116; test: Growth inhibition of human HCT116 cells after 48 hrs by sulforhodamine B assay; conditions: HCT-116, 48 h; how it was run: as §2
# [10] = system: MCF7; test: Growth inhibition of human MCF7 cells after 48 hrs by sulforhodamine B assay; conditions: MCF7, 48 h; how it was run: as §2
# [11] = system: U-251; test: Growth inhibition of human U251 cells after 48 hrs by sulforhodamine B assay; conditions: U-251, 48 h; how it was run: as §1
# [12] = system: NCI-H460; test: Growth inhibition of human NCI-H460 cells after 48 hrs by sulforhodamine B assay; conditions: NCI-H460, 48 h; how it was run: as §2
# [13] = system: RXF 393; test: Growth inhibition of human RXF393 cells after 48 hrs by sulforhodamine B assay; conditions: RXF 393, 48 h; how it was run: as §2
# [14] = system: SK-MEL-5; test: Growth inhibition of human SK-MEL-5 cells after 48 hrs by sulforhodamine B assay; conditions: SK-MEL-5, 48 h; how it was run: as §2
# [15] = system: SF-268; test: Growth inhibition of human SF268 cells after 48 hrs by sulforhodamine B assay; conditions: SF-268, 48 h; how it was run: as §2
# [16] = system: NCI-H460; test: Anticancer activity against human NCI-H460 cells assessed as cell growth at 100 uM after 48 hrs by sulforhodamine B assay; conditions: NCI-H460, 48 h, read-out: Activity
# [17] = system: NCI-H23; test: Growth inhibition of human NCI-H23 cells after 48 hrs by sulforhodamine B assay; conditions: NCI-H23, 48 h; how it was run: as §2
# [18] = system: PC-3; test: Growth inhibition of human PC3 cells after 48 hrs by sulforhodamine B assay; conditions: PC-3, 48 h; how it was run: as §2
# [19] = system: SW-620; test: Growth inhibition of human SW620 cells after 48 hrs by sulforhodamine B assay; conditions: SW-620, 48 h; how it was run: as §1
# [20] = system: MDA-MB-231; test: Growth inhibition of human MDA-MB-231 cells after 48 hrs by sulforhodamine B assay; conditions: MDA-MB-231, 48 h; how it was run: as §2
# [21] = system: OVCAR-4; test: Growth inhibition of human OVCAR4 cells after 48 hrs by sulforhodamine B assay; conditions: OVCAR-4, 48 h; how it was run: as §2
# [22] = system: MDA-MB-435; test: Growth inhibition of human MDA-MB-435 cells after 48 hrs by sulforhodamine B assay; conditions: MDA-MB-435, 48 h; how it was run: as §2
# [23] = system: UACC-257; test: Growth inhibition of human UACC257 cells after 48 hrs by sulforhodamine B assay; conditions: UACC-257, 48 h; how it was run: as §1
# [24] = system: DU-145; test: Growth inhibition of human DU145 cells after 48 hrs by sulforhodamine B assay; conditions: DU-145, 48 h; how it was run: as §2
# [25] = system: SF-295; test: Growth inhibition of human SF295 cells after 48 hrs by sulforhodamine B assay; conditions: SF-295, 48 h; how it was run: as §2
# [26] = system: TK-10; test: Growth inhibition of human TK10 cells after 48 hrs by sulforhodamine B assay; conditions: TK-10, 48 h; how it was run: as §1
# [27] = system: UACC-62; test: Growth inhibition of human UACC62 cells after 48 hrs by sulforhodamine B assay; conditions: UACC-62, 48 h; how it was run: as §1
# [28] = system: MCF7; test: Anticancer activity against human MCF7 cells assessed as cell growth at 100 uM after 48 hrs by sulforhodamine B assay; conditions: MCF7, 48 h, read-out: Activity
# [29] = system: COLO 205; test: Growth inhibition of human COLO205 cells after 48 hrs by sulforhodamine B assay; conditions: COLO 205, 48 h; how it was run: as §2
# [30] = system: SK-OV-3; test: Growth inhibition of human SKOV3 cells after 48 hrs by sulforhodamine B assay; conditions: SK-OV-3, 48 h; how it was run: as §2
# [31] = read-out: pLC50 (the source's name) (converted)
structure (smiles),measurement,setting,value
Nc1cc(N)c2nc(-c3ccccc3)c(NCc3ccc(F)cc3)nc2c1,GI50,[1],6.61 µM
same,LC50,[1],52.5 µM
same,TGI,[1]; read-out: pTGI (converted),20 µM
same,GI50,[2],2510 nM
same,LC50,[2],> 100 µM
same,TGI,[2]; read-out: pTGI (converted),6.31 µM
same,GI50,[3],1910 nM
same,CC50,[3]; [31],7.41 µM
same,TGI,[3]; read-out: pTGI (converted),3.8 µM
same,GI50,[4],17.8 µM
same,LC50,[4],69.2 µM
same,TGI,[4]; read-out: pTGI (converted),34.7 µM
same,GI50,[5],23.4 µM
same,CC50,[5]; [31],> 100 µM
same,TGI,[5]; read-out: pTGI (converted),56.2 µM
same,GI50,[6],2630 nM
same,CC50,[6]; [31],21.9 µM
same,TGI,[6]; read-out: pTGI (converted),6.03 µM
same,growth at 100 µM,[7],1%
same,GI50,[8],3.09 µM
same,CC50,[8]; [31],> 100 µM
same,TGI,[8]; read-out: pTGI (converted),> 100 µM
same,GI50,[9],12.9 µM
same,LC50 (concentration causing 50% net cell death),[9],> 100 µM
same,TGI,[9]; read-out: pTGI (converted),> 100 µM
same,GI50,[10],3.02 µM
same,CC50,[10]; [31],> 100 µM
same,TGI,[10]; read-out: pTGI (converted),> 100 µM
same,GI50,[11],1580 nM
same,LC50 (50% net cell kill),[11],6.31 µM
same,TGI,[11]; read-out: pTGI (converted),3.16 µM
same,GI50,[12],4.07 µM
same,LC50 (50% net cell kill),[12],> 100 µM
same,TGI,[12]; read-out: pTGI (converted),25.7 µM
same,GI50,[13],12.3 µM
same,CC50,[13]; [31],60.3 µM
same,TGI,[13]; read-out: pTGI (converted),26.9 µM
same,GI50,[14],1860 nM
same,CC50,[14]; [31],6.92 µM
same,TGI,[14]; read-out: pTGI (converted),3.63 µM
same,GI50,[15],2820 nM
same,LC50,[15],40.7 µM
same,TGI,[15]; read-out: pTGI (converted),7.59 µM
same,growth at 100 µM,[16],1%
same,GI50,[17],2400 nM
same,LC50 (50% net cell kill concentration),[17],8.91 µM
same,TGI,[17]; read-out: pTGI (converted),4.57 µM
same,GI50,[18],3.47 µM
same,CC50,[18]; [31],> 100 µM
same,TGI,[18]; read-out: pTGI (converted),15.5 µM
same,GI50,[19],2190 nM
same,CC50,[19]; [31],> 100 µM
same,TGI,[19]; read-out: pTGI (converted),9.55 µM
same,GI50,[20],2140 nM
same,CC50,[20]; [31],19.5 µM
same,TGI,[20]; read-out: pTGI (converted),5.13 µM
same,GI50,[21],1700 nM
same,CC50,[21]; [31],60.3 µM
same,TGI,[21]; read-out: pTGI (converted),8.13 µM
same,GI50,[22],2000 nM
same,CC50,[22]; [31],6.92 µM
same,TGI,[22]; read-out: pTGI (converted),3.72 µM
same,GI50,[23],2040 nM
same,CC50,[23]; [31],8.91 µM
same,TGI,[23]; read-out: pTGI (converted),4.27 µM
same,GI50,[24],1510 nM
same,CC50,[24]; [31],9.77 µM
same,TGI,[24]; read-out: pTGI (converted),3.8 µM
same,GI50,[25],3.47 µM
same,LC50 (50% net cell kill),[25],64.6 µM
same,TGI,[25]; read-out: pTGI (converted),13.5 µM
same,GI50,[26],5.89 µM
same,CC50,[26]; [31],53.7 µM
same,TGI,[26]; read-out: pTGI (converted),20 µM
same,GI50,[27],15.5 µM
same,CC50,[27]; [31],56.2 µM
same,TGI,[27]; read-out: pTGI (converted),29.5 µM
same,growth at 100 µM,[28],1%
same,GI50,[29],2510 nM
same,LC50 (50% net cell kill),[29],> 100 µM
same,TGI,[29]; read-out: pTGI (converted),6.17 µM
same,GI50,[30],12.9 µM
same,CC50,[30]; [31],53.7 µM
same,TGI,[30]; read-out: pTGI (converted),26.3 µM
